# Measurements as given in PubChem BioAssay AID588621 (Sanford-Burnham Center for Chemical Genomics, 2011).
# About 890 (0.25%) of roughly 360,000 compounds were called active.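 The calls were made as follows: active = inhibition at 20 µM, scaled per plate between control wells, above about 37% (limit read from the data); inactive = the rest.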 Shown is part of a subset that was picked to be rich in actives.
# Biological target: Tyrosine-protein phosphatase non-receptor type 5 (Homo sapiens) (UniProt P54829)
# Sequence (P54829 whole entry, looked up): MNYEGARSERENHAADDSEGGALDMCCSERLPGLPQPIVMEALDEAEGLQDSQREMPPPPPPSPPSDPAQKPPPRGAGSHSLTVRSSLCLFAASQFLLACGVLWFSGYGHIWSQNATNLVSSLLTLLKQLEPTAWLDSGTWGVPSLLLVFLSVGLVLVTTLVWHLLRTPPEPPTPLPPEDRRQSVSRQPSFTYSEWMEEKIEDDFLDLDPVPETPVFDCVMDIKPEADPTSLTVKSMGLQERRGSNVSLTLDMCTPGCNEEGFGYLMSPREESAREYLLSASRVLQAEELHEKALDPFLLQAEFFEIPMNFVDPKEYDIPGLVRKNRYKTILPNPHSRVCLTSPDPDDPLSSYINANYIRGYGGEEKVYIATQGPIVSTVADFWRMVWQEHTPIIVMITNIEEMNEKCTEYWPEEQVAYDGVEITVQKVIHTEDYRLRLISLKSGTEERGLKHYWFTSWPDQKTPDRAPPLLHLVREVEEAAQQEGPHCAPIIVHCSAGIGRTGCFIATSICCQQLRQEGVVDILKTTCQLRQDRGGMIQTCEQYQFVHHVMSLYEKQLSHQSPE
# Assay: STEP phosphatase inhibitors, primary screen, biochemical, fluorescence intensity, uHTS (AID 588621);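 also: 0% = DMSO with enzyme and substrate and 100% = substrate only without enzyme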
# Conditions: recombinant STEP, OMFP fluorogenic substrate, at 20 µM, hits give high values
# Summary of the method: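 Assay system: isolated STEP enzyme / Timing: 20 min at room temperature, dark / Doses: 20 µM, 1% DMSO / Technique: fluorescence intensity, excitation 480 nm, emission 540 nm / Reagent: fluorogenic phosphatase substrate OMFP at 25 µM final / Measure: percent inhibition scaled to no-enzyme and uninhibited-enzyme controls, plate-pattern corrected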
row,SMILES,inhibition
1,CC(O)C(NS(=O)(=O)c1ccc(Cl)cc1)C(=O)OCc1cc([N+](=O)[O-])cc2c1OCOC2 (centres undefined),-3.7% (inactive)
2,N#Cc1c(-c2ccccc2)nc(SCc2cccc(C(F)(F)F)c2)[nH]c1=O,2.7% (inactive)
3,Cc1ccc(S(=O)(=O)c2c[nH]c3ccc(Cl)cc3c2=O)cc1,37.4% (active)
4,COC(=O)Cn1cnc2scc(-c3ccc(C)c(C)c3)c2c1=O,1.3% (inactive)
5,CCOc1ccc(NC(=O)c2ccc(NC(=O)CN3C(=O)C(=O)N(CC(C)C)C3=O)cc2)cc1,-3.1% (inactive)
6,O=C(COC(=O)c1cc([N+](=O)[O-])ccc1NCc1ccccc1)NC1CCCCC1,0.9% (inactive)
7,CCO[C@H]1OC(C(=O)N2CCCCCCC2)=C[C@@H](c2ccc(C(F)(F)F)cc2)[C@@H]1CCCO,0.1% (inactive)
8,Cc1ccc(-c2csc(N3CCN(c4cc5c(cc4Cl)nc(-c4ccncc4)n5CCOCCO)CC3)n2)cc1,2.3% (inactive)
9,C/C(=N\Nc1ccccc1)c1cccs1,-1.1% (inactive)
10,COc1cc(OC)c(-n2cc(-c3ccc(Cl)cc3)[nH]c2=O)cc1Cl,0.7% (inactive)
11,COc1ccc(CCNC(=O)c2ccc(CS(=O)(=O)c3ccc(Br)cc3)o2)cc1OC,-1.6% (inactive)
12,S=C(NCCCc1ccccc1)Nc1ccc(Br)cc1,1.3% (inactive)
13,CCc1cccc(C)c1N(C(=O)Cn1c(CO)nc2ccccc21)C(C)COC (centres undefined),-4.3% (inactive)
14,COc1ccc(C2COC(=O)C2=N)c(NC(=O)c2ccccc2)c1 (centres undefined),1.3% (inactive)
15,COc1cccc(NC(=O)CN(C)C(=O)CSC(=S)N2CCCC2)c1,-1.5% (inactive)
16,CCc1ccc(C(=O)CSc2nnc(C)c(=O)[nH]2)cc1,-1% (inactive)
17,O=C(CCSCCc1ccccn1)Nc1nccs1,-2.2% (inactive)
18,Cc1c(NC(=O)C(=O)N/N=C/c2cccs2)c(=O)n(-c2ccccc2)n1C,3.9% (inactive)
19,S=C(Nc1ccc2c(c1)OCO2)N1CCCC1,-3.3% (inactive)
20,C=CCn1c(=S)[nH]c2scc(-c3ccco3)c2c1=O,13.1% (inactive)
21,CCc1c(Nc2ccccc2Cl)nc(N)[nH]c1=O,-2.5% (inactive)
22,Cn1c(Cc2csc(N)n2)nnc1SC/C=C/c1ccccc1,-1.7% (inactive)

row,SMILES,inhibition
1,CC1=CC(C)(C)NC(=S)N1c1ccccc1,-2.2% (inactive)
2,CN(C(=O)COC(=O)Cc1ccccc1[N+](=O)[O-])C1CCS(=O)(=O)C1 (centres undefined),-3.3% (inactive)
3,COc1cc(/C=C/C(=O)OCC(=O)N2CCOCC2)ccc1OCC#N,1.1% (inactive)
4,CCc1c(C)sc(NC(=O)OC)c1C(=O)N1CCOCC1,10.1% (inactive)
5,O=C(NCc1ccco1)C1CCCN(S(=O)(=O)c2cnc[nH]2)C1 (centres undefined),-0.7% (inactive)
6,CCCS(=O)(=O)N1CCN=C1SCc1cccc(F)c1,0.3% (inactive)
7,CC1=C(C(=O)N2CCOCC2)CC(CC(=O)NCCCN(C)C)C(=O)N1Cc1ccc(C(C)(C)C)cc1 (centres undefined),-2.8% (inactive)
8,Cc1ccnc(NS(=O)(=O)c2ccc(NC(=O)c3ccc(S(=O)(=O)N(C)C)cc3)cc2)n1,10.2% (inactive)
9,Oc1ccccc1C=NC1CCCCC1N=Cc1ccccc1O (centres undefined),2.7% (inactive)
10,COc1ccc(S(=O)(=O)NC(C)C(=O)NCc2ccncc2)cc1Cl (centres undefined),-1.3% (inactive)
11,Cc1ccnc(N2CCN(C(=O)CSc3nc4ccccc4nc3N3CCCCC3)CC2)c1,7.7% (inactive)
12,O=C(CSc1nnc(COc2ccc(Cl)cc2)n1Cc1ccco1)N1CCNC1=O,-4.2% (inactive)
13,CCNC(=S)N1CCN(c2ncccn2)CC1,-5.9% (inactive)
14,CCOc1ccc(C(=O)NCC(=O)N2CCN(c3ccc(C(F)(F)F)cn3)CC2)cc1,-0.1% (inactive)
15,Cc1cc(C(=O)N2CCN(c3ccccn3)CC2)c(C)o1,39.4% (active)
16,Cc1ccc(F)cc1NC(=O)N1CCCN(c2ccc(C(F)(F)F)cn2)CC1,-0.3% (inactive)
17,COc1ccc(CN2CCCC(CNC(=O)c3ccc(F)cc3)C2)cc1OC (centres undefined),0.7% (inactive)
18,COc1ccc2[nH]c(=O)c(-c3noc(-c4ccc(F)cc4)n3)cc2c1,95.7% (active)
19,CC(C)C1CC2=C(C(=O)OC(C)(C)O2)C(c2ccc(F)cc2)O1 (centres undefined),0% (inactive)
20,COc1ccc(CCN2CC(C(=O)NCCN3CCNC3=O)CCC2=O)cc1 (centres undefined),-4.2% (inactive)
21,CCNC(=O)C1CCCN(C(=O)c2cc(F)ccc2C)CC1 (centres undefined),1% (inactive)
22,CCOc1ccc(C(CC(=O)O)n2cnnn2)cc1OC (centres undefined),-2.9% (inactive)

row,SMILES,inhibition
1,CCCCC(=O)Nc1nc(C)c(-c2csc(Nc3ccc(Cl)cc3)n2)s1,-1.7% (inactive)
2,CN(C(=O)COC(=O)c1cc(-c2ccco2)nc2ccccc12)C1CCS(=O)(=O)C1 (centres undefined),64.5% (active)
3,C/C(O)=C\c1nc(=O)c2c(C)cc(C)nc2n1-c1ccccc1,1.8% (inactive)
4,CCOc1cc(CO)ccc1OCC(=O)N1CCCCC1,-1.4% (inactive)
5,O=C(OCC(=O)N1CCCC1)c1ccc(Cl)nc1,-2.6% (inactive)
6,Cc1ccc(OCC(=O)NCCCNC(=O)c2cccnc2)cc1C,2.8% (inactive)
7,CCCCc1nccn1CCn1ccnc1CCCC,1.5% (inactive)
8,Cn1c2ccccc2c(=O)c2c(=O)n(Cc3ccco3)c(COc3ccccc3)nc21,70.7% (active)
9,O=C(CS(=O)(=O)Cc1ccccc1)Nc1cccnc1,-1.4% (inactive)
10,Cc1ccc(-n2c(N)c(C(=O)N3CCOCC3)sc2=S)c(C)c1,5.2% (inactive)
11,CN1CCN(C(=O)c2ccccc2NC(=O)COc2ccccc2Cl)CC1,-2.4% (inactive)
12,CCn1c(/C=N/NC(=O)c2ccc(OC)cc2)nc2ccccc21,2.2% (inactive)
13,O=C(CCc1ccccc1)Nc1ccc(NC(=O)C2CC2)nc1,-2.6% (inactive)
14,O=C(NCc1ccccc1)C(c1cccnc1)N(C(=O)c1csnn1)c1ccc(F)cc1 (centres undefined),2.3% (inactive)
15,O=C(NCc1ccco1)C1CCCN(S(=O)(=O)c2ccccc2)C1 (centres undefined),2.1% (inactive)
16,Cc1ccc(NC(=O)COc2ccc(/C=N\NC(=O)c3cccnc3)cc2)cc1C,93% (active)
17,Cc1ccc(OCC(=O)Nc2ccc(-c3nc4ncccc4o3)cc2)cc1,54.1% (active)
18,CCc1ccc(NC(=O)CS(=O)CC(=O)NCCCc2ccccc2)cc1 (centres undefined),41.6% (active)
19,C[C@H](CO)N1C[C@H](C)[C@H](CN(C)C(=O)c2ccncc2)OCc2ccccc2-c2c(n(C)c3ccccc23)C1=O,1.4% (inactive)
20,O=c1ccc2c(-c3ccccc3S(=O)(=O)O)c3ccc(O)c(O)c3oc-2c1O,96.8% (active)
